Assay results collected from several papers.
Compare with care: the assays were run in different laboratories.
Matrix: plasma

COc1ccc(-c2c(Nc3ccccn3)[nH]c3c(C4=CCCCC4)c(-c4ccccc4)nn3c2=O)cc1  AUC(0-t) (human; oral; 100 mg once daily; multiple doses, steady state, patients): 66300 ng·h/mL
C[C@@H](Oc1ccc(S(C)(=O)=O)cc1C(=O)N1C[C@@H]2C[C@]2(c2cc(C(F)(F)F)on2)C1)C(F)(F)F  AUC(0-t) (human; oral; 10 mg; single dose, fed): 1.81 µM·h
CC(=O)O[C@H]1C(=O)[C@@]2(C)[C@H]([C@H](OC(=O)c3ccccc3)[C@]3(O)C[C@H](OC(=O)[C@H](O)[C@@H](NC(=O)c4ccccc4)c4ccccc4)C(C)=C1C3(C)C)[C@]1(OC(C)=O)CO[C@@H]1C[C@@H]2O  AUC(0-t) (human; intravenous; 60 mg/m²): 2.1 µM·h
COc1ccc2c(c1)CN(C(=O)CCN1CCC(Cc3ccccc3)CC1)CC[S@@+]2[O-]  AUC(0-t) (male human; intravenous; 0.05 mg/kg; healthy volunteers): 241 ng·h/mL
OC[C@H]1O[C@@H](c2cc(Cc3ccc(C4CC4)cc3)c(Cl)c3c2CCO3)[C@H](O)[C@@H](O)[C@@H]1O  AUC(0-t) (human; oral; 0.3 mg; single dose, fasted): 26.5 ng·h/mL
CC(C)n1c(C2CCNCC2)nc2c([N+](=O)[O-])c(Br)c(Br)cc21  AUC(0-t) (human; oral; 50 mg; patients): 451 ng·h/mL
Cc1cc(-c2nccc3c2ccn3CC(=O)Nc2ccc(-c3cnccn3)cn2)ccn1  AUC(0-t) (human; oral; 7 mg; single dose): 0.498 µM·h
CC(=O)N(C)[C@H]1CCN(C(=O)c2cnc3c(c2)C[C@](C)(c2ccc(F)cc2)N3)C1  AUC(0-t) (male human; oral; 15 mg; multiple doses, once daily): 1.88 µM·h
